One experiment deals with HeLa Ub^G76V-GFP cells. Put plainly: Cell based proteasome assay: accumulation of UbG76V-GFP. The note with it: 7.5 uM for 24 hours; fluorescence microscope. Summed up: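 HeLa cells stably expressing UbG76V-GFP, seeded at 10,000 cells per well in growth medium, were cultured with test compound (7.5 uM) for 24 hours. Intracellular UbG76V-GFP accumulation was recorded as green fluorescence by fluorescence microscopy.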

Experiment [1] deals with chymotrypsin-like activity of the proteasome (Homo sapiens, UniProt P28074). Put plainly: Enzyme kinetic study. Format: biochemical. The procedure, abridged: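 The 20S proteasome chymotrypsin-like activity was measured across a range of Suc-Leu-Leu-Val-Tyr-AMC concentrations, with or without 2 μM or 4 μM test compound. Cleaved substrate was read as fluorescence units, and reaction rates were plotted as Lineweaver-Burk plots to derive Km and Vmax. Each point is the average of two independent experiments.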

Experiment [2] deals with chymotrypsin-like (ChT-L) activities of the 20S proteasome (Homo sapiens, UniProt P28074). Put plainly: Inhibition of chymotrypsin-like. It is filed as biochemical. The settings on record: qualitative statements in text.

Each structure is given as a SMILES string. Entries after “also recorded” stand apart in the source; their conditions may differ.

As to `C[C@H](CCC(=O)O)[C@H]1CC[C@H]2[C@@H]3CC[C@@H]4C[C@H](OC(=O)CC5(CC(=O)O)CCCC5)CC[C@]4(C)[C@H]3CC[C@]12C` [Compound 10], the “Accumulation of Ub^G76V-GFP (green fluorescence) in cells” value in the experiment on HeLa Ub^G76V-GFP cells is listed as “resulted in accumulation of Ub^G76V-GFP; also recorded: inhibited the proteasome”. In addition, the “Mode of proteasome inhibition” value in experiment [1] (Lineweaver-Burk plot, 2 μM and 4 μM compound, substrate Suc-Leu-Leu-Val-Tyr-AMC) is “noncompetitive inhibitor”. Also, in experiment [1] (compound at 2 μM and 4 μM), the “Effect on Michaelis-Menten constant (Km) of the substrate” value was “without affecting” and the “Effect on maximum reaction rate (Vmax) of the proteasomal activity” value is “reduced”.

Turning to `COC(=O)CC[C@@H](C)[C@H]1CC[C@H]2[C@@H]3CC[C@@H]4C[C@H](O)CC[C@]4(C)[C@H]3CC[C@]12C` [Compound 1], the “Inhibition of the chymotrypsin-like activity of the 20S proteasome, in words” value (from here on “Inhibition … in words”) in experiment [2] is on record as “loss of inhibitory activity”.

As to `C[C@H]1[C@H](C)CC[C@]2(C(=O)O)CC[C@]3(C)C(=CC[C@@H]4[C@@]5(C)CC[C@H](O)C(C)(C)[C@@H]5CC[C@]43C)[C@H]12` [ursolic acid, reference compound], the “Inhibition … in words” value in experiment [2] is on record as “only LA inhibited”.

`CCOC(=O)CC[C@@H](C)[C@H]1CC[C@H]2[C@@H]3CC[C@@H]4C[C@H](OC(=O)CCCCCC(=O)O)CC[C@]4(C)[C@H]3CC[C@]12C` [Compound 17]: the “Inhibition … in words” value in experiment [2] is “loss of inhibitory activity”.

Regarding `COC(=O)CC[C@@H](C)[C@H]1CC[C@H]2[C@@H]3CC[C@@H]4C[C@H](OC(=O)CCCCCC(=O)O)CC[C@]4(C)[C@H]3CC[C@]12C` [Compound 16], in experiment [2], the “Inhibition … in words” value is reported as “loss of inhibitory activity”.

On to `COC(=O)CC[C@@H](C)[C@H]1CC[C@H]2[C@@H]3CC[C@@H]4C[C@H](OC(=O)Cc5cccc(CC(=O)O)c5)CC[C@]4(C)[C@H]3CC[C@]12C` [Compound 15], for which, in experiment [2], the “Inhibition … in words” value is on record as “lost the inhibitory activity; also recorded: loss of inhibitory activity”.

For the compound `CC1(C)C=C2[C@H]3CC[C@@H]4[C@@]5(C)CCC(=O)C(C)(C)[C@@H]5CC[C@@]4(C)[C@]3(C)CC[C@@]2(C(=O)O)CC1` [moronic acid, reference compound], the “Inhibition … in words” value in experiment [2] was “only LA inhibited”.

In the case of `CCOC(=O)CC[C@@H](C)[C@H]1CC[C@H]2[C@@H]3CC[C@@H]4C[C@H](O)CC[C@]4(C)[C@H]3CC[C@]12C` [Compound 2], the “Inhibition … in words” value in experiment [2] is reported as “loss of inhibitory activity”.

`C[C@H](CCC(=O)O)[C@H]1CC[C@H]2[C@@H]3CC[C@@H]4C[C@H](OC(=O)CCCCCC(=O)O)CC[C@]4(C)[C@H]3CC[C@]12C` [Compound 8]: the “Inhibition … in words” value in experiment [2] was “did not inhibit”.
